Experimental data taken from ChEMBL document CHEMBL1141579, “Synthesis, cytostatic, and antiviral activity of novel 6-[2-(dialkylamino)ethyl]-, 6-(2-alkoxyethyl)-, 6-[2-(alkylsulfanyl)ethyl]-, and 6-[2-(dialkylamino)vinyl]purine nucleosides” (Bioorg Med Chem, 2008).
Active and inactive are the calls of the source. The rule behind the calls is not given here.

Experiments:
[1] = tested on: HL-60; experiment: Cytostatic activity against human HL60 cells ATCC CCL 240 assessed as growth reduction after 72 hrs; type: functional, cell-based; details: for IC50: HL-60, 72 h
Procedure, shortened: (§1)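 Cells grown in RPMI 1640 with foetal calf serum in 24-well plates. Counted in a haematological analyzer 72 h after drug addition. Inhibition expressed as IC50.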

[2] = tested on: L1210; experiment: Cytostatic activity against mouse L1210 cells ATCC CCL219 assessed as growth reduction after 72 hrs; type: functional, cell-based; details: for IC50: L1210, 72 h; procedure, shortened: as §1
[3] = tested on: CCRF-CEM; experiment: Cytostatic activity against human CCRF-CEM cells ATCC CCL 119 assessed as growth reduction after 72 hrs; type: functional, cell-based; procedure, shortened: as §1
[4] = Cytotoxicity against human Huh7 cells harboring con1 replicon after 3 days by MTT assay; type: cell-based, Huh-7
Procedure, shortened: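 Con-1 replicon-bearing Huh-7 cells were seeded at 8 · 10^3 cells per well in medium without Geneticin. Compound was serially diluted in 100% DMSO and added 1:200, giving 0.5% DMSO final. Cells were incubated at 37 C for 3 days. Toxicity was read at the end, in duplicate (N = 2).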

[5] = tested on: Hepatitis C virus; experiment: Antiviral activity against HCV 1b Con1 replicon in Huh7 cells; type: functional, organism-based, Hepatitis C virus subtype 1b; details: Huh-7
Procedure, shortened: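 Con-1/lucneo replicon cells seeded at 8 × 10^3 per well in medium without Geneticin. Compounds serially diluted in DMSO and added 1:200 (0.5% DMSO final). Incubated 3 days at 37 C. Cells lysed and luciferase activity read by luminometer. EC50 by non-linear regression, N = 2.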

[6] = tested on: CCRF-CEM; experiment: Cytostatic activity against human CCRF-CEM cells ATCC CCL 119 assessed as cell viability by XTT test; type: functional, cell-based
Procedure, shortened: (§2)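 Cell viability quantified by the XTT spectrophotometric assay. Inhibition expressed as IC50.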

[7] = tested on: HL-60; experiment: Cell cycle arrest in human HL60 cells assessed as accumulation in G2/M phase at 14 uM relative to control; type: functional
Procedure, shortened: (§3)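 HL-60 cells treated at the stated concentration, then fixed in ethanol. Stained with propidium iodide in buffer containing RNase A and analysed by flow cytometry. Result given as the ratio of the treated to the control cell fraction in each phase (G1, S, G2/M).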

[8] = tested on: HL-60; experiment: Cell cycle arrest in human HL60 cells assessed as accumulation in G1 phase at 3.5 uM relative to control; type: functional; procedure, shortened: as §3
[9] = tested on: HL-60; experiment: Cell cycle arrest in human HL60 cells assessed as accumulation in S phase at 14 uM relative to control; type: functional; procedure, shortened: as §3
[10] = tested on: HL-60; experiment: Cell cycle arrest in human HL60 cells assessed as accumulation in S phase at 3.5 uM relative to control; type: functional; procedure, shortened: as §3
[11] = tested on: HL-60; experiment: Cell cycle arrest in human HL60 cells assessed as accumulation in G2/M phase at 3.5 uM relative to control; type: functional; procedure, shortened: as §3
[12] = tested on: HL-60; experiment: Cytostatic activity against human HL60 cells ATCC CCL 240 assessed as cell viability by XTT test; type: functional, cell-based; procedure, shortened: as §2
[13] = tested on: HL-60; experiment: Cell cycle arrest in human HL60 cells assessed as accumulation in G1 phase at 14 uM relative to control; type: functional; procedure, shortened: as §3
[14] = Cytotoxicity against human MT4 cells after 5 days; type: cell-based
Procedure, shortened: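 MT-4 cells were seeded at 2 · 10^3 cells/well. Compounds were serially diluted in culture medium and cells were incubated for 5 days. Survival was measured by CellTiter Glo luminescence, in duplicate (N = 2).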

[15] = tested on: HL-60; experiment: Cell cycle arrest in human HL60 cells assessed as accumulation in G2/M phase at 4.5 uM relative to control; type: functional; procedure, shortened: as §3
[16] = tested on: HL-60; experiment: Cell cycle arrest in human HL60 cells assessed as accumulation in S phase at 4.5 uM relative to control; type: functional; procedure, shortened: as §3
[17] = tested on: HL-60; experiment: Cell cycle arrest in human HL60 cells assessed as accumulation in G1 phase at 18 uM relative to control; type: functional; procedure, shortened: as §3
[18] = tested on: HL-60; experiment: Cell cycle arrest in human HL60 cells assessed as accumulation in S phase at 18 uM relative to control; type: functional; procedure, shortened: as §3
[19] = tested on: HL-60; experiment: Cell cycle arrest in human HL60 cells assessed as accumulation in G1 phase at 4.5 uM relative to control; type: functional; procedure, shortened: as §3
[20] = tested on: HL-60; experiment: Cell cycle arrest in human HL60 cells assessed as accumulation in G2/M phase at 18 uM relative to control; type: functional; procedure, shortened: as §3

| SMILES | IC50 [1] [µM] | IC50 [2] [µM] | IC50 [3] [µM] | Activity [1] | CC50 at 72 h [4] [µM] | Activity [2] | EC50 [5] [µM] | Activity [3] | IC50 [6] [µM] | IC50 [12] [µM] | other results |
| --- | --- | --- | --- | --- | --- | --- | --- | --- | --- | --- | --- |
| O=c1[nH]c(=O)n([C@H]2C[C@H](O)[C@@H](CO)O2)cc1F [FLOXURIDINE] | 0.012 | 0.012 | 0.017 |  |  |  |  |  |  |  |  |
| CN(C)CCc1ncnc2c1ncn2[C@H]1C[C@H](O)[C@@H](CO)O1 |  |  |  | inactive | > 250 | inactive | 116 | inactive |  |  |  |
| CCCCN(/C=C/c1ncnc2c1ncn2[C@H]1C[C@H](O)[C@@H](CO)O1)CCCC |  |  |  | inactive | > 100 | inactive | 85 | inactive |  |  |  |
| CCCCN(CCCC)CCc1ncnc2c1ncn2[C@@H]1O[C@H](CO)[C@@H](O)[C@H]1O | 5.3 | 4.4 | 6.4 |  | 37 |  | 5.6 |  | 4.59 | 13.8 | Activity [7]: 0.64; Activity [8]: 0.85; Activity [9]: 0.68; Activity [10]: 1.15; Activity [11]: 0.93; Activity [13]: 1.51 |
| OC[C@H]1O[C@@H](n2cnc3c(CCSc4nc5ccccc5s4)ncnc32)[C@H](O)[C@@H]1O |  |  |  | inactive | > 100 | inactive | > 100 | inactive |  |  |  |
| C[C@@]1(O)[C@H](O)[C@@H](CO)O[C@H]1n1cnc2c(N)ncnc21 |  |  |  |  | > 100 |  | 0.23 |  |  |  |  |
| OC[C@H]1O[C@@H](n2cnc3c(CCN4CCOCC4)ncnc32)C[C@@H]1O |  |  |  | inactive | > 100 | inactive | 25 | inactive |  |  | CC50 at 120 h [14]: 13 µM |
| CCCCN(/C=C/c1ncnc2c1ncn2[C@@H]1O[C@H](CO)[C@@H](O)[C@H]1O)CCCC | 7.2 | 2 | 2.5 |  | 2 |  | 1 |  | 0.83 | 0.84 |  |
| COCCc1ncnc2c1ncn2[C@@H]1O[C@H](CO)[C@@H](O)[C@H]1O |  |  |  | inactive | > 100 | inactive | 40 | inactive |  |  | CC50 at 120 h [14]: 13 µM |
| OC[C@H]1O[C@@H](n2cnc3c(CCN4CCOCC4)ncnc32)[C@H](O)[C@@H]1O |  |  |  | inactive | 31 | inactive | 6 | inactive |  |  |  |
| CN(C)/C=C/c1ncnc2c1ncn2[C@@H]1O[C@H](CO)[C@@H](O)[C@H]1O | 3.3 | 2.2 | 1.25 |  | 5 |  | 4 |  | 0.8 | 0.62 |  |
| OC[C@H]1O[C@@H](n2cnc3c(/C=C/N4CCCCC4)ncnc32)[C@H](O)[C@@H]1O | 2.3 | 1.55 | 2.1 |  | 26 |  | 1 |  | 0.32 | 0.44 | CC50 at 120 h [14]: 6 µM |
| OC[C@H]1O[C@@H](n2cnc3c(CCSCc4ccccc4)ncnc32)[C@H](O)[C@@H]1O |  |  |  | inactive | > 100 | inactive | > 100 | inactive |  |  |  |
| OC[C@H]1O[C@@H](n2cnc3c(CCN4CCCCC4)ncnc32)[C@H](O)[C@@H]1O |  |  |  | inactive | > 250 | inactive | 37 | inactive |  |  |  |
| COC(=O)CSCCc1ncnc2c1ncn2[C@@H]1O[C@H](CO)[C@@H](O)[C@H]1O |  |  |  | inactive | > 100 | inactive | 54 | inactive |  |  | CC50 at 120 h [14]: > 100 µM |
| CCN(CC)CCc1ncnc2c1ncn2[C@@H]1O[C@H](CO)[C@@H](O)[C@H]1O | 6.8 | 5.2 | 1.25 |  | 45 |  | 6.7 |  | 0.8 | 17.3 | Activity [15]: 0.8; Activity [16]: 1.08; Activity [17]: 1.38; Activity [18]: 0.78; Activity [19]: 0.99; Activity [20]: 0.65 |
| CN(/C=C/c1ncnc2c1ncn2[C@@H]1O[C@H](CO)[C@@H](O)[C@H]1O)Cc1ccccc1 | 3.6 | 2.1 | 2.3 |  | 1 |  | 0.34 |  | 0.78 | 0.57 |  |
| CN(CCc1ncnc2c1ncn2[C@@H]1O[C@H](CO)[C@@H](O)[C@H]1O)Cc1ccccc1 | 11.2 | 7.9 | 5.7 |  | 132 |  | 11 |  | 5.83 | 17.7 | Activity [15]: 0.94; Activity [16]: 0.95; Activity [19]: 1.08 |
| CCN(/C=C/c1ncnc2c1ncn2[C@@H]1O[C@H](CO)[C@@H](O)[C@H]1O)CC | 2.3 | 2.2 | 1 |  | 8 |  | 4 |  | 0.67 | 0.81 |  |
| OC[C@H]1O[C@@H](n2cnc3c(/C=C/N4CCCCC4)ncnc32)C[C@@H]1O |  |  |  | inactive | > 100 | inactive | 53 | inactive |  |  |  |
| CSCCc1ncnc2c1ncn2[C@@H]1O[C@H](CO)[C@@H](O)[C@H]1O |  |  |  | inactive | > 100 | inactive | > 100 | inactive |  |  |  |
| OC[C@H]1O[C@@H](n2cnc3c(/C=C/N4CCOCC4)ncnc32)[C@H](O)[C@@H]1O | 4.5 | 2.3 | 2.4 |  | 23 |  | 5 |  | 0.41 | 0.31 |  |
| OC[C@H]1O[C@@H](n2cnc3c(CC4SCCS4)ncnc32)[C@H](O)[C@@H]1O |  |  |  | inactive | > 100 | inactive | > 100 | inactive |  |  |  |
| CN(C)CCc1ncnc2c1ncn2[C@@H]1O[C@H](CO)[C@@H](O)[C@H]1O |  |  |  | inactive | 20 | inactive | 7 | inactive |  |  |  |
